High-throughput results: PubChem, Sanford-Burnham Center for Chemical Genomics
SUMO1 PPI mod: SUMO1-SIM interaction modulation | P63165 | 360,000 compounds, 0.33% hits | inhibition, % at 20 µM | SUMO1 binding to a labelled peptide, TR-FRET, 1 h | AID 602429; in the data active = inhibition above about 37%
Target sequence (P63165 whole entry, looked up): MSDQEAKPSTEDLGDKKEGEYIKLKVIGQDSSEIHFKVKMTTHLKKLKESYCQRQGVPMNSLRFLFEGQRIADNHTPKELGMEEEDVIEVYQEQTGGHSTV
FAS-TE inh: blocks the thioesterase domain of human fatty acid synthase; AID 602261; recombinant FAS-TE, OMFH fluorogenic substrate, fluorescence endpoint; inhibition, % at 15 µM; P49327; 360,000 compounds, 0.67% hits;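 active = compounds whose normalised, plate-corrected inhibition of enzyme fluorescence in the single-dose primary screen is 50% or more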;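 note: 0% = DMSO with enzyme and 100% = substrate without enzyme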
LMPTP inh: LMPTP (human) inhibition | recombinant LMPTP-A, OMFP fluorogenic substrate, fluorescence intensity | 360,000 compounds, 0.22% hits | inhibition, % at 20 µM;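 active = compounds that cut the enzyme signal by at least half of the control window in the single-dose screen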;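 note: plate controls were DMSO wells with enzyme plus substrate for no effect and substrate without enzyme for full effect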
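Assay system: LMPTP-A, protein tyrosine phosphatase of low molecular weight / Medium: pH 6.0 Bis-Tris buffer with DTT and Triton X-100 / Schedule: 50 min enzyme reaction at room temperature, protected from light / Measured by: endpoint fluorescence intensity from OMFP dephosphorylation / Read-out basis: % inhibition relative to no-enzyme and uninhibited control wells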
Scp-1 inhibitor: Scp-1 (human) phosphatase inhibition. 340,000 compounds, 0.88% hits. Q9GZU7. inhibition, % at 20 µM. Recombinant Scp1, phosphopeptide, malachite green phosphate absorbance;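 active = inhibition above about 50% at 20 µM, limit read from the data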;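 note: plate controls were DMSO wells with enzyme for no effect and wells lacking enzyme for full effect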
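Test system: SCP-1 phosphatase catalytic domain, residues 76-261; measured by: colorimetric phosphate reagent with accelerator and stabiliser, absorbance at 630 nm; timing: enzyme reaction 45 min at room temperature, colour 5 min, stabilisation 30 min; also added: Phosphorylated 17-residue peptide substrate; compound dosing: one concentration, 20 µM, with 1.0% DMSO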
STEP block: inhibitors of human striatal-enriched phosphatase STEP | recombinant STEP, OMFP fluorogenic substrate, fluorescence | P54829 | AID 588621 | 360,000 compounds, 0.25% hits | inhibition, % at 20 µM;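 active = inhibition at 20 µM, scaled per plate between control wells, above about 37%, limit read from the data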;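 note: 0% = DMSO with enzyme and substrate and 100% = substrate only without enzyme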
Target sequence (P54829 whole entry, looked up): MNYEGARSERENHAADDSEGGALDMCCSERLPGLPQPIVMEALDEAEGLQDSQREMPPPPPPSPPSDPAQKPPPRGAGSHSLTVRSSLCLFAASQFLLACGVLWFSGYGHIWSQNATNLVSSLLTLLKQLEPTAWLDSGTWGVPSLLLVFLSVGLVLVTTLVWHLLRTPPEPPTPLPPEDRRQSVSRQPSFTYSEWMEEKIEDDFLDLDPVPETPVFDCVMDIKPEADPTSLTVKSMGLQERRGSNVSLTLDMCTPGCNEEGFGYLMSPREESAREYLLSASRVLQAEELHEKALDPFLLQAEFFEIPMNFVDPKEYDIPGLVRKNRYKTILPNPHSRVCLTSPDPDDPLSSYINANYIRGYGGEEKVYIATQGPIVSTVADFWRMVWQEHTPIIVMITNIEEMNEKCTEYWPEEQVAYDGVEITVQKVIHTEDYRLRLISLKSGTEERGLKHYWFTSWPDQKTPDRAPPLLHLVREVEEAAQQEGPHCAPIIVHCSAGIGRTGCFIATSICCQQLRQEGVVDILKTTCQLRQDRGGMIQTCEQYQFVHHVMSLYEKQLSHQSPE
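System: isolated STEP enzyme; schedule: 20 min enzyme reaction at room temperature, protected from light; medium: Bis-Tris buffer pH 6.0, 2.5 mM DTT, 0.005% Tween 20; signal: fluorescence, 480/540 nm; dosing: single compound dose of 20 µM, 1% DMSO final; also added: OMFP substrate, 25 µM final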
Active calls of the source: *; x = no result shown. The list is not random: actives were taken first. Their share in the collection is about 1.9%.

SMILES | SUMO1 PPI mod | FAS-TE inh | LMPTP inh | Scp-1 inhibitor | STEP block
COc1cc(/C=N/NC(=O)c2cccnc2)ccc1OCC(=O)Nc1ccccc1Cl | 86.0* | 0.5 | 3.5 | 12.5 | 19.0
O=C1C(=Cc2ccco2)CCC1=Cc1ccco1 | 121.2* | -2.7 | 64.3* | 80.1* | 97.2*
Cc1nc2ccccc2c2oc(C(=O)N3CCN(c4ccc([N+](=O)[O-])cc4)CC3)cc12 | 50.4* | 0.4 | 4.8 | 3.4 | 0.0
CCCCNc1nccnc1-c1cccc(C=O)c1 | -8.9 | -7.3 | -2.8 | x | -0.6
COc1ccc(C2(c3ccc(OC)cc3)NC(=O)N(CC(=O)Nc3ccc(OC)c(OC)c3)C2=O)cc1 | 2.8 | 4.0 | 1.1 | -5.9 | -1.7
CN1CCN(C(=O)C(=O)c2cn(CC(=O)N3CCOCC3)c3ccccc23)CC1 | 6.1 | -5.4 | -0.4 | x | -2.0
O=S(=O)(O)c1cc(Cl)cc(N=Nc2ccc(O)cc2O)c1O | -13.9 | 2.4 | 50.0* | 73.1* | 3.2
COc1cccc2c1NC(C(=O)O)C1CC=CC21 (configuration not stated) | 52.1* | -11.5 | 51.8* | 74.3* | 69.9*
CC(=O)N=c1c(C#N)cc2c(=O)n3ccccc3nc2n1Cc1ccccc1 | -7.0 | 54.1* | 13.5 | -5.2 | 7.0
O=C(COC(=O)c1ccccc1Br)NCCC1=CCCCC1 | 1.4 | 5.1 | 0.2 | -7.4 | -1.5
CCCCC(=O)Nc1ccc(NC(=O)C2CC2)nc1 | 57.2* | -10.3 | -0.8 | -4.2 | -2.4
Cc1cc(N2CCN(S(=O)(=O)c3ccc(Cl)c(Cl)c3)CC2)c2ccccc2n1 | 6.6 | 23.6 | 54.6* | 6.4 | 3.0
O=C(O)C(Cc1ccccc1)N1C(=O)/C(=C/C=C/c2ccco2)SC1=S (configuration not stated) | 114.5* | 12.7 | 63.8* | 83.7* | 83.3*
CCOC(=O)C1=C(C)N=c2s/c(=C\c3ccc(OCC(=O)O)cc3)c(=O)n2C1c1ccc(Cl)cc1 (configuration not stated) | 1.2 | 3.6 | 16.7 | 30.5 | 33.8
CC1(OC(=O)CCc2ccccc2)C(=O)C=C2C=C3CCCN3C=C2C1=O (configuration not stated) | 1.8 | -2.1 | 5.2 | 8.2 | 7.0
CCNc1ccc(S(=O)(=O)N(C)C)cc1[N+](=O)[O-] | -14.8 | -11.6 | 0.4 | 58.7* | -1.3
O=C(CN1CCN(C(=O)CN2C(=O)NC3(CCCC3)C2=O)CC1)Nc1cccc(F)c1 | 3.7 | -10.2 | -0.9 | -7.7 | -1.3
CC(=O)OC[C@]1(OC(C)=O)C[C@@]23CC[C@H]4[C@@](C)(CCC[C@@]4(C)C(=O)O)[C@@H]2CC[C@@H]1C3 | 9.9 | -1.2 | 20.4 | -6.2 | -1.0
COC(=O)C1=CN(c2ccc(N3CCOCC3)cc2)C(N)=C(C#N)C1c1cccc(F)c1 (configuration not stated) | -51.5 | x | -0.2 | x | x
O=C(NC(=S)NCCC1=CCCCC1)c1ccccc1Br | 4.0 | 25.3 | 3.5 | 66.6* | -3.2
Cn1c(C(=O)OC(C(=O)NCC2CCCO2)c2cccnc2)cc2sccc21 (configuration not stated) | -6.4 | -6.3 | 1.8 | 57.3* | 0.2
Cc1nn(-c2ccccc2)c(N2CCCC2)c1/C=N/NC(=O)c1cc2ccccc2cc1O | 5.0 | -5.9 | 0.5 | -10.1 | -0.6
COc1ccc(-c2nc(S(=O)(=O)c3ccccc3)c(NCCCN3CCOCC3)o2)cc1 | -2.8 | -3.6 | -5.9 | -7.5 | -1.1
CNc1nc(-c2ccccc2)c2sccc2n1 | -9.5 | 2.8 | 2.7 | x | 0.5
O=C(Nc1ccc([N+](=O)[O-])cc1Cl)c1cc(Cl)ccc1O | 13.6 | 30.8 | 72.3* | 35.1 | 4.5
SMILES | SUMO1 PPI mod | FAS-TE inh | LMPTP inh | Scp-1 inhibitor | STEP block
CN(c1cccc(NC(=O)c2ccc(N(C)S(=O)(=O)c3ccccc3)cc2)c1)S(C)(=O)=O | -3.2 | 13.0 | 1.5 | -15.4 | 0.1
CCN(CC)S(=O)(=O)c1ccc(C)c(C)c1 | -0.3 | -10.2 | 0.1 | -8.0 | 3.0
O=C(N/N=C/c1cccnc1)c1ccc(Cl)c(Cl)c1 | -14.6 | 0.5 | -2.0 | -12.8 | -0.7
NC1=NC2(CCN(Cc3ccccc3)CC2)n2c(nc3ccccc32)N1 | -3.6 | -2.9 | 49.2* | -7.3 | 2.5
CCOC(=O)c1c(NC(=O)C2CCCCC2C(=O)O)sc2c1CCCCC2 (configuration not stated) | 4.1 | -1.4 | 0.2 | -8.3 | 1.9
COC(=O)[C@@]1(C(C)C)N=C(c2cc(OC)c(OC)c(OC)c2)[C@]2(O1)C(=O)Nc1ccccc12 | 1.2 | -7.1 | 0.0 | x | x
N#C/C(=C\c1ccccc1C(=O)O)c1nc2ccccc2[nH]1 | -10.0 | -4.6 | 0.7 | -12.3 | -1.9
CN(Cc1ccccc1)C1=CC(=[N+]2CCCCC2)CC(C)(C)C1 | -2.0 | -3.4 | 2.1 | 104.0* | 0.2
Oc1c(C(Nc2nc3ccccc3s2)c2ccco2)ccc2cccnc12 (configuration not stated) | 49.5* | 7.9 | 3.6 | -4.5 | -0.7
CCCCCCCC/C=C\CCCCCCCC(=O)O | 24.4 | 62.1* | 1.6 | -6.3 | -0.3
O=c1[nH][nH]c(=S)n1C1CCCCC1 | x | x | x | 72.5* | x
COc1ccc(C(=O)N/C(=C\c2cccc([N+](=O)[O-])c2)C(=O)Nc2cccc(C(=O)O)c2)cc1 | -14.8 | 49.1 | -0.5 | 12.7 | 1.8
O=C1C=C(NCc2ccccc2)c2ccccc2C1=O | 43.7* | 2.9 | 9.6 | -1.4 | 4.7
Cc1cc(N)c2cc(NC(=O)/C=C/c3ccccc3Cl)ccc2n1 | 88.7* | 0.5 | 19.8 | -5.4 | 5.8
O=S(=O)(c1ccc(Br)cc1Cl)N1CCN(CCO)CC1 | -0.9 | -0.8 | 0.2 | -2.5 | 0.6
CC1(C)S[C@@H]2[C@H](NC(=O)C(NC(=O)N3CCNC3=O)c3ccccc3)C(=O)N2[C@H]1C(=O)O (some centres not stated) | 1.6 | -3.4 | -1.6 | 2.2 | -1.1
Cc1nc2cc(NC(=O)c3ccc(Br)s3)ccc2s1 | -1.3 | 7.2 | 2.9 | 7.0 | 40.8*
COc1ccc(NC(=O)CCn2c(=S)[nH]c3ccccc3c2=O)cc1Cl | 12.7 | -1.2 | 48.9* | x | 22.7
O=C(O)CSc1cc(C(=O)c2cc(F)ccc2O)cn2c(=O)c3c(-c4ccccc4)csc3nc12 | 17.9 | 66.4* | 14.5 | -11.3 | 6.5
CCOc1cc(S(=O)(=O)NC2CCCC2)ccc1Cl | 1.0 | 4.0 | 0.8 | -15.9 | 0.2
COc1cc(NC(C)=O)c2ncccc2c1NC(C)=O | 0.8 | -3.4 | -0.1 | -11.0 | -0.6
N=C1/C(=C/c2coc3ccccc3c2=O)C(=O)N=C2SC(c3ccco3)=NN12 | -5.2 | -49.7 | 34.6 | 54.2* | -31.0
